Values after ≈ are worked out from the molar mass of the structure shown.
Tests used:
[1] = molecular target: T1, Melanin-concentrating hormone receptor 1 (Homo sapiens, UniProt Q99705); assay: biochemical; format: cell-based, CHO-K1
[2] = molecular target: T1, Melanin-concentrating hormone receptor 1; assay: Antagonist activity at human MCHR1 expressed in CHO-K1 cells assessed as inhibition of MCH peptide mediated response measuring [3H]inositol phosphate production by IP3-SPA-YSI assay; format: functional, cell-based
[3] = Solubility of the compound in 5% DMSO and 95% PBS after overnight incubation using plate shaker; format: physicochemical
Method in brief: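 A 10 mM DMSO stock was diluted into PBS to a final 500 µM (5% DMSO). The mix was left to precipitate overnight at RT on a plate shaker, then centrifuged. Supernatant absorbance was read at 260, 280 and 620 nm. Solubility is the absorbance ratio of PBS supernatant to an acetonitrile reference (100 and 500 µM). The 620 nm reading was used to exclude visible contamination.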

[4] = Metabolic stability in mouse liver microsomes assessed as compound remaining at 10 uM after 30 mins by HPLC analysis; format: ADME, Microsome; settings: read-out: Stability
Method in brief: (§1)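 Compound at 10 µM was incubated with 1 mg/ml mouse or pooled human liver microsomes in 0.1 M phosphate buffer, pH 7.4. Reaction was started with NADPH and run 30 min at 37 °C. Result is % parent remaining.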

[5] = Metabolic stability in human liver microsomes assessed as compound remaining at 10 uM after 30 mins by HPLC analysis; format: ADME, Microsome; settings: read-out: Stability
Method in brief: as §1

[6] = Stability in mouse blood assessed as compound remaining after 30 mins by HPLC analysis; format: ADME, tissue-based; settings: read-out: Stability
hERG (KCNH2) = hERG (KCNH2) (Homo sapiens, UniProt Q12809); assay: Inhibition of human ERG at 1 uM
[7] = molecular target: Voltage-gated inwardly rectifying potassium channel KCNH2 (Homo sapiens, UniProt Q12809)
[8] = molecular target: T1, Melanin-concentrating hormone receptor 1; assay: Antagonist activity at human MCHR1 expressed in CHO-K1 cells assessed as inhibition of MCH peptide mediated response measuring [3H]inositol phosphate production at 10 uM by IP3-SPA-YSI assay; format: functional, cell-based; design: scale not given: the % may be the effect or the level left
[9] = 5% DMSO and 95% PBS, read-out: solubility

T1 sequence (Q99705 whole entry): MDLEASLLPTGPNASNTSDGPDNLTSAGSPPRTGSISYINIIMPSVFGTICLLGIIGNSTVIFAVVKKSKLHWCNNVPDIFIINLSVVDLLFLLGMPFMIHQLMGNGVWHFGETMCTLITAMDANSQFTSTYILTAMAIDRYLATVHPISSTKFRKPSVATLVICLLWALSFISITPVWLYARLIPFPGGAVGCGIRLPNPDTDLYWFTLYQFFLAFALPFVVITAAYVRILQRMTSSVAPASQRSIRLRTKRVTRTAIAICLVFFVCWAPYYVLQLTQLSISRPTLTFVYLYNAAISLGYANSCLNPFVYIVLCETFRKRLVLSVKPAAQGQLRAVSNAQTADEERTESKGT
Chain of hERG (KCNH2) (Q12809 whole entry): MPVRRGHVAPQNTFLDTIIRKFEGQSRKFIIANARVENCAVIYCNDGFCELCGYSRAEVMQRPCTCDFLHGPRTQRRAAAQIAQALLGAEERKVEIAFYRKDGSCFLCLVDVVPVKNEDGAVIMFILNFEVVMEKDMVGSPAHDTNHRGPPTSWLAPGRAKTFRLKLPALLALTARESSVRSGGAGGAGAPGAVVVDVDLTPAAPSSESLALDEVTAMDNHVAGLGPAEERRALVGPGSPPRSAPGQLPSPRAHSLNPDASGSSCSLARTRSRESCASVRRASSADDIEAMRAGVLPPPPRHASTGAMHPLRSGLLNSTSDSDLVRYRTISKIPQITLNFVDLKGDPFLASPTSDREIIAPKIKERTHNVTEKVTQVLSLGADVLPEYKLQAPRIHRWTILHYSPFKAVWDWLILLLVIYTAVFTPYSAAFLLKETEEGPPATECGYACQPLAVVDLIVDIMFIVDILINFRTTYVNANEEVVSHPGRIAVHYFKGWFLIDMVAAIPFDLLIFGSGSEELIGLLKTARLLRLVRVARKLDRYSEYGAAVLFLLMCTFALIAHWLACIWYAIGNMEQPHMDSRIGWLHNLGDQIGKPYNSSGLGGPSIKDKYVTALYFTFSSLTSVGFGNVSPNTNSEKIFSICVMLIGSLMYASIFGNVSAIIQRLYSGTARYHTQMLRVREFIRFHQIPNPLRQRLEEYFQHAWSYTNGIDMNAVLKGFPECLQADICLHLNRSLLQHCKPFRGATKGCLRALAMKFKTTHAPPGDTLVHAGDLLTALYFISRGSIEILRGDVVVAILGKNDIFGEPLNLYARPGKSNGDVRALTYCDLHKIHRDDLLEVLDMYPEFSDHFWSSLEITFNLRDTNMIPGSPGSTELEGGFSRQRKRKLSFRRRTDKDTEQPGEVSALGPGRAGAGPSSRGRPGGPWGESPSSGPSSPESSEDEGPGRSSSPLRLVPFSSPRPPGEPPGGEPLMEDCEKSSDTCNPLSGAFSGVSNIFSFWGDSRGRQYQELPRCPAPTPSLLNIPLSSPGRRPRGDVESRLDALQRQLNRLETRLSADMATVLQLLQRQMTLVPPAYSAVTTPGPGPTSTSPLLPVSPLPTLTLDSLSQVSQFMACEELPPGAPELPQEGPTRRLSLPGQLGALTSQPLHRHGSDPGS
Chain of Voltage-gated inwardly rectifying potassium channel KCNH2 (Q12809 whole entry): as above

SMILES | IC50 [1] | IC50 [2] | other results
Cc1nc(N2CCN(C(=O)C3CCC3)CC2)nc2ccc(NC(=O)COc3ccc(OC(F)(F)F)cc3)cc12 | 84 nM | 45 nM | solubility [3, 9]: 4 µM (≈ 2.17 µg/mL); remaining at 0.5 h, 10 µM [4]: 69%; remaining at 0.5 h, 10 µM [5]: 52%; remaining at 0.5 h [6]: 45%
Cc1nc(N2CCC(N3CCCC3)CC2)nc2ccc(NC(=O)C(C)Oc3ccc(Cl)cc3)cc12 (configuration not stated) | 258 nM | 401 nM | solubility [3, 9]: 272 µM (≈ 134 µg/mL); remaining at 0.5 h, 10 µM [4]: 34%; remaining at 0.5 h [6]: 67%; inhibition at 1 µM (hERG (KCNH2)): 76%
Cc1nc(N2CCC(N3CCCC3)CC2)nc2ccc(NC(=O)COc3ccc(Cl)cc3)cc12 | 20 nM | 81 nM | IC50 [7]: 450 nM
Cc1nc(N2CCC(O)(C3CCC3)CC2)nc2ccc(NC(=O)COc3ccc(OC(F)(F)F)cc3)cc12 | 79 nM | 27 nM | inhibition at 1 µM (hERG (KCNH2)): 31%
Cc1nc(N2CCC(NC(=O)NC(C)C)CC2)nc2ccc(NC(=O)COc3ccc(Cl)cc3)cc12 | 7 nM | 4 nM | solubility ([3]; buffer): Insoluble
CCN1CCN(c2nc(C)c3cc(NC(=O)COc4ccc(Cl)cc4)ccc3n2)CC1 | 690 nM | – | –
Cc1nc(N2CCC(C(N)=O)CC2)nc2ccc(NC(=O)COc3ccc(OC(F)(F)F)cc3)cc12 | 23 nM | 32 nM | –
Cc1nc(N2CCN(C(=O)C3CCC3)CC2)nc2ccc(NC(=O)COc3ccc(Cl)cc3)cc12 | 325 nM | 158 nM | –
Cc1nc(N2CCN(C(=O)C(C)C)CC2)nc2ccc(NC(=O)COc3ccc(Cl)cc3)cc12 | 225 nM | 91 nM | –
Cc1nc(N2CCC(O)(C3CC3)CC2)nc2ccc(NC(=O)COc3ccc(OC(F)(F)F)cc3)cc12 | 101 nM | 33 nM | –
Cc1nc(N2CCC(C(=O)NC(C)C)CC2)nc2ccc(NC(=O)COc3ccc(Cl)cc3)cc12 | 15 nM | 25 nM | solubility [3, 9]: 132 µM (≈ 65.5 µg/mL); remaining at 0.5 h, 10 µM [4]: 11%; remaining at 0.5 h, 10 µM [5]: 70%; remaining at 0.5 h [6]: 49%
Cc1nc(N2CCN(C)CC2)nc2ccc(NC(=O)COc3ccc(Cl)cc3)cc12 | 220 nM | 3800 nM | –
Cc1nc(N2CCC(O)(C(N)=O)CC2)nc2ccc(NC(=O)COc3ccc(OC(F)(F)F)cc3)cc12 | 636 nM | – | Activity [8]: 72%
Cc1nc(N2CCC(O)(c3ccc(F)cn3)CC2)nc2ccc(NC(=O)COc3ccc(OC(F)(F)F)cc3)cc12 | 213 nM | 59 nM | –
Cc1nc(N2CCN(C3CC3)CC2)nc2ccc(NC(=O)COc3ccc(Cl)cc3)cc12 | 270 nM | 350 nM | –

More lines, in order of falling IC50 [1], values ahead:

IC50 [1] | IC50 [2] | SMILES | other results
7300 nM | > 10000 nM | Cc1nc(N2CCN(C(=O)c3ccccc3)CC2)nc2ccc(NC(=O)COc3ccc(Cl)cc3)cc12 | –
782 nM | 246 nM | Cc1nc(N2CCN(CC(C)(C)C)CC2)nc2ccc(NC(=O)COc3ccc(Cl)cc3)cc12 | –
635 nM | 100 nM | Cc1nc(N2CCC(O)(c3cccc(F)c3)CC2)nc2ccc(NC(=O)COc3ccc(OC(F)(F)F)cc3)cc12 | –
327 nM | 156 nM | Cc1nc(N2CCC(O)(C3CCCCC3)CC2)nc2ccc(NC(=O)COc3ccc(OC(F)(F)F)cc3)cc12 | –
305 nM | 350 nM | Cc1nc(N2CCN(C(=O)C3CCCC3)CC2)nc2ccc(NC(=O)COc3ccc(Cl)cc3)cc12 | –
237 nM | 827 nM | Cc1nc(N2CCC(C)(O)CC2)nc2ccc(NC(=O)COc3ccc(Cl)cc3)cc12 | –
208 nM | 384 nM | CCC1(O)CCN(c2nc(C)c3cc(NC(=O)COc4ccc(Cl)cc4)ccc3n2)CC1 | –
47 nM | 18 nM | Cc1nc(N2CCC(C(=O)N(C)C)CC2)nc2ccc(NC(=O)COc3ccc(OC(F)(F)F)cc3)cc12 | –
45 nM | 115 nM | Cc1nc(N2CCN(C3CCOCC3)CC2)nc2ccc(NC(=O)COc3ccc(Cl)cc3)cc12 | solubility [3, 9]: 15 µM (≈ 7.44 µg/mL); remaining at 0.5 h, 10 µM [4]: 1%; remaining at 0.5 h, 10 µM [5]: 39%
17 nM | 9 nM | Cc1nc(N2CCC(C(=O)NC(C)C)CC2)nc2ccc(NC(=O)COc3ccc(OC(F)(F)F)cc3)cc12 | –
